Here are results for 25 molecules from ChEMBL document CHEMBL1137375, “Design, synthesis, and biological evaluation of new 1,8-naphthyridin-4(1H)-on-3-carboxamide and quinolin-4(1H)-on-3-carboxamide derivatives as CB2 selective agonists” (J Med Chem, 2006).

The source made the active and inactive calls. No cut-off for these calls is given here. Bounds are passed on as bounds.

Assay [1] has as its target T1, Cannabinoid receptor 1 (Mus musculus, UniProt P47746). The assay is described as follows: Displacement of [3H]CP-55940 from CB1 receptor in DBA/J2 mouse brain. Format: tissue-based. In general terms: Displacement assays read how much labelled ligand stays bound in the presence of the test substance.
Assay [2] addresses Cannabinoid receptor 2 (Mus musculus, UniProt P47936). The assay is described as follows: Displacement of [3H]CP-55940 from CB2 receptor in DBA/J2 mouse spleen. Put shortly: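 Membranes (40-60 µg protein) from mouse brain minus cerebellum (CB1) or spleen (CB2), incubated 1 h at 30 °C with 0.5 nM [3H]CP-55,940 in TME buffer (pH 7.4) with 5 mg/mL BSA. GF/C filtration, scintillation counting. IC50 by nonlinear fit, converted to Ki by Cheng-Prusoff; at least three membrane preparations.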

In assay [3] the target is Cannabinoid receptor (Mus musculus) (UniProt P47746+P47936). The assay is described as follows: Selectivity for DBA/J2 mouse CB2 receptor over CB1 receptor. It counts as protein assay.
Assay [4] addresses Cannabinoid receptor 1 (Mus musculus) (UniProt P47746). The assay is described as follows: (§1) Activity at CB1 receptor assessed as stimulation of [35S]GTP-gamma-S binding in DBA/J2 mouse brain. It counts as functional. The following applies: filed as agonist. (Binding of GTPγS marks nucleotide exchange on a G protein.)
The target of assay [5] is T1, Cannabinoid receptor 1. Described as §1. It counts as functional.
Assay [6] concerns the target Cannabinoid receptor 1 (Mus musculus) (UniProt P47746). The assay is described as follows: Activity at CB1 receptor assessed as stimulation of [35S]GTP-gamma-S binding in DBA/J2 mouse brain relative to control. It counts as functional. A digest of the protocol: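 Mouse brain (minus cerebellum) P2 membranes, 5-10 µg protein, incubated 60 min at 30 °C in 50 mM Tris-HCl, 3 mM MgCl2, 0.2 mM EGTA, 100 mM NaCl, pH 7.4, 0.1% BSA, with 0.05 nM [35S]GTPγS, 30 µM GDP, compound 1-5000 nM. Filtration, scintillation counting. Nonspecific binding with 10 µM GTPγS. Stimulation as % above basal. EC50/Emax by nonlinear regression; at least four experiments in duplicate.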

The target of assay [7] is Cannabinoid receptor 2 (Homo sapiens) (UniProt P34972). The assay is described as follows: Activity at CB2 receptor assessed as reduction in CD203c expression in activated human basophil. It counts as functional. A digest of the protocol: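 Human basophil-rich leukocytes from donor blood buffy coats via Ficoll-Paque. Cells pretreated with compound 1 nM to 1 µM for 30 min at 37 °C, then stimulated with anti-IgE 1 µg/mL for 30 min at 37 °C. CD203c (PE) read by flow cytometry on IgE-FITC-gated basophils. Antagonist check: SR 144528 or AM251 100 nM preincubated 30 min. Six experiments in triplicate.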

For orientation: Ki means the equilibrium dissociation constant of an inhibitor or competing ligand from its target. A low value points to tighter binding. By EC50 is commonly meant the concentration needed to bring the measured effect to its halfway point. By Emax is commonly meant the size of the effect at its maximum, as opposed to the concentration needed.

Cannabinoid receptor 1 (Mus musculus), sequence (P47746 whole entry): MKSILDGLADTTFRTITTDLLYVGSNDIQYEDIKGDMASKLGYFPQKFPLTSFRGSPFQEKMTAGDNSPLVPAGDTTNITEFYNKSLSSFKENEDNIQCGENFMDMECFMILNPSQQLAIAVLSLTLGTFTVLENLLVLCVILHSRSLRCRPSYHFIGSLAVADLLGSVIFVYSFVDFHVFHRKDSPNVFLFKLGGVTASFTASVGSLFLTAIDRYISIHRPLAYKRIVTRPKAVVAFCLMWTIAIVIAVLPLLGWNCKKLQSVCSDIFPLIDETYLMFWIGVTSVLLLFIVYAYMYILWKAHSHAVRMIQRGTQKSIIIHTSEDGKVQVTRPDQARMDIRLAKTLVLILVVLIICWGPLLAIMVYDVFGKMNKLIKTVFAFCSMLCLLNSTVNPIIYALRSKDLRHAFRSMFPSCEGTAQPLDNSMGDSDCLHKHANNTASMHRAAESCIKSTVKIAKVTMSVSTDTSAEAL
Cannabinoid receptor (Mus musculus), sequence (P47746 whole entry, looked up): as the sequence (P47746 whole entry) above
Cannabinoid receptor (Mus musculus), sequence (P47936 whole entry, looked up): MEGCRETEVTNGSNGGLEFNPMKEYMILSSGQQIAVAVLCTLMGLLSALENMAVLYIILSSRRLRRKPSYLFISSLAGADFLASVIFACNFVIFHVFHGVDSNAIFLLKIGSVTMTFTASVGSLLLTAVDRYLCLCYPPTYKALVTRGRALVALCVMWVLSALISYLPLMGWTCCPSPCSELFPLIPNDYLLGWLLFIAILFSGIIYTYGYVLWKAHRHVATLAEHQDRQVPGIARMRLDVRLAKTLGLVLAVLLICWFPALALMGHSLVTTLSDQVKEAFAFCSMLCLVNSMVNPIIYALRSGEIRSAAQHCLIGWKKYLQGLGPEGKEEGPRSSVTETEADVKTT
T1 sequence (P47746 whole entry): as the sequence (P47746 whole entry) above
Cannabinoid receptor 2, sequence (P47936 whole entry): as the sequence (P47936 whole entry, looked up) above
Cannabinoid receptor 2 (Homo sapiens), sequence (P34972 whole entry): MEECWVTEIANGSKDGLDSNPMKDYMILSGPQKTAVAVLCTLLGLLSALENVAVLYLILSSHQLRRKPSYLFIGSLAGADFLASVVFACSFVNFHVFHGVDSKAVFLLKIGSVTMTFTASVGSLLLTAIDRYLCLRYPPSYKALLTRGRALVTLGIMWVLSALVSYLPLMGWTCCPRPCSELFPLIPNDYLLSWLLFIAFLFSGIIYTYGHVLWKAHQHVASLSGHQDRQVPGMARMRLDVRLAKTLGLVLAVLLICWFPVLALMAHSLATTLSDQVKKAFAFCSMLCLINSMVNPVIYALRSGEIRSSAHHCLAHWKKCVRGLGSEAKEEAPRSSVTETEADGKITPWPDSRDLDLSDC

Consider `Cc1ccc2c(n1)N(CCN1CCOCC1)CC(C(=O)NC1CCC(C)CC1)C2O` (stereo not given), for which the inhibition constant (Ki) in assay [1] and in assay [2] was greater than 1000 nM each time.
Regarding `Cc1ccc2c(=O)c(C(=O)NC3CCCCC3)cn(Cc3ccccc3)c2n1`, the results for the Ki in assay [1] and in assay [2] were 127 nM and 10 nM, respectively. Further, in assay [3], the Ratio Ki amounted to 13.
As to `Cc1ccc2c(=O)c(C(=O)NC3CCC(C)CC3)cn(Cc3ccccc3F)c2n1` (stereo not given), the inhibitory constant (Ki) in assay [1] was 37.5 nM; in assay [2] it was 8.4 nM. For the same molecule, in assay [3], the Ratio Ki was found to be 4. The Activity result in assay [4] was “Agonist”. Moreover, the concentration giving a half-maximal response (EC50) in assay [5] came out at 138 nM. In addition, the Emax in assay [6] came out at 161%.
On to `O=C(NC1CCCCC1)c1cn(CCN2CCOCC2)c2ncccc2c1=O`, for which the Ki in assay [1] is greater than 1000 nM; in assay [2] it was 67.2 nM. Further, the Ratio Ki in assay [3] is greater than 15.
As to `O=C(NC1CCCCC1)c1cn(Cc2ccc(F)cc2)c2ncccc2c1=O`, the inhibitory constant (Ki) in assay [1] came out at 384 nM; in assay [2] it was 13 nM. The Ratio Ki in assay [3] worked out at 29.
As to `O=C(NC1CCCCC1)c1cn(Cc2ccccc2F)c2nc(Cl)ccc2c1=O`, in assay [2], the inhibition constant Ki was 18.1 nM.
`Cc1ccc2c(n1)N(Cc1ccccc1)CC(C(=O)NC1CCCCC1)C2O` (stereo not given): the Ki in assay [1] and in assay [2] was greater than 1000 nM throughout.
On to `Cc1ccc2c(=O)c(C(=O)NC3CCCCC3)cn(CCN3CCN(c4ccccc4)CC3)c2n1`, for which the inhibition constant Ki in assay [1] and in assay [2] was greater than 1000 nM throughout.
Turning to `O=C(NC1CCCCC1)c1cn(CCN2CCOCC2)c2cc(Cl)ccc2c1=O`, the Ki in assay [1] is greater than 1000 nM; in assay [2], 3.3 nM. In addition, the Ratio Ki in assay [3] was greater than 303.
For the molecule `Cc1ccc2c(=O)c(C(=O)NC3CCCCCC3)cn(Cc3ccccc3)c2n1`, the Ki in assay [1] stood at 143 nM; in assay [2] it was 5.1 nM. The Ratio Ki in assay [3] is 28.
In the case of `Cc1ccc2c(=O)c(C(=O)NC3CCCCC3)cn(CCc3ccccc3)c2n1`, the inhibitory constant (Ki) is greater than 1000 nM in assay [1] and 16.3 nM in assay [2]. Further, in assay [3], the Ratio Ki was greater than 62.
As for `Cc1ccc2c(=O)c(C(=O)NC3CCCC3)cn(CCN3CCOCC3)c2n1`, the figures for the inhibitory constant (Ki) in assay [1] and in assay [2] were greater than 1000 nM and 50 nM, respectively. Besides, the Ratio Ki in assay [3] is greater than 20. In assay [7], the outcome was Active.
As to `Cc1ccc2c(n1)N(Cc1ccccc1F)CC(C(=O)NC1CCCCC1)C2O` (stereo not given), the inhibition constant (Ki) in assay [1] and in assay [2] was greater than 1000 nM in each case.
On to `Cc1ccc2c(=O)c(C(=O)NC3CCC(C)CC3)cn(Cc3ccc(F)cc3)c2n1` (stereo not given), for which the values for the Ki in assay [1] and in assay [2] were 8.7 nM and 1.4 nM, respectively. Further, in assay [3], the Ratio Ki amounted to 6. In addition, in assay [4], the Activity entry was “Agonist”. In addition, the half-maximal effective concentration (EC50) in assay [5] worked out at 27 nM. Further, the Emax in assay [6] is 172%.
Take `O=C(NC1CCCCC1)c1cn(Cc2ccccc2)c2ncccc2c1=O`: the results for the inhibitory constant (Ki) in assay [1] and in assay [2] were greater than 1000 nM and 48.6 nM, respectively. Also, in assay [3], the Ratio Ki was greater than 21.
Take `CC1CCC(NC(=O)c2cn(CCN3CCOCC3)c3nc(Cl)ccc3c2=O)CC1` (stereo not given): the inhibitory constant (Ki) is greater than 1000 nM in assay [1] and 40.5 nM in assay [2]. The Ratio Ki in assay [3] is greater than 25.
Regarding `O=C(NC1CCCCC1)c1cn(Cc2ccccc2)c2nc(Cl)ccc2c1=O`, the Ki was determined as 464 nM in assay [1] and 24.6 nM in assay [2]. In addition, in assay [3], the Ratio Ki came out at 19.
For the molecule `COc1ccc(Cn2cc(C(=O)NC3CCCCC3)c(=O)c3ccc(C)nc32)cc1`, the inhibition constant Ki was greater than 1000 nM in assay [1] and 35.8 nM in assay [2]. For the same molecule, in assay [3], the Ratio Ki is greater than 28.
Regarding `O=C(NC1CCCCC1)c1cn(Cc2ccccc2)c2ccccc2c1=O`, the inhibition constant Ki in assay [1] is greater than 1000 nM; in assay [2], 4.8 nM. For the same molecule, the Ratio Ki in assay [3] is greater than 210. Moreover, in assay [7], the result was Active.
As for `O=C(NC1CCCCC1)c1cn(Cc2ccc(F)cc2)c2nc(Cl)ccc2c1=O`, the Ki in assay [1] was 495 nM; in assay [2], 21.4 nM. Besides, in assay [3], the Ratio Ki was 23.
Take `CCCCC/C=C\C/C=C\C/C=C\C/C=C\CCCC(=O)NCCCl`: the Ki in assay [1] amounted to 3.9 nM; in assay [2], 121 nM. The Ratio Ki in assay [3] is 0.03.
Regarding `Cc1c(C(=O)c2cccc3ccccc23)c2cccc3c2n1[C@H](CN1CCOCC1)CO3`, the maximum response (Emax) in assay [6] came out at 187%.
`CCCC(C)(C)c1ccc2c(c1)OC(C)(C)[C@@H]1CC=C(C)C[C@@H]21`: the figures for the Ki in assay [1] and in assay [2] were 458 nM and 65 nM, respectively. In addition, the Ratio Ki in assay [3] came to 7.
On to `Cc1ccc2c(=O)c(C(=O)NC3CCCCCC3)cn(Cc3ccc(F)cc3)c2n1`, for which the Ki in assay [1] was determined as 4.3 nM; in assay [2], 1 nM. For the same molecule, in assay [3], the Ratio Ki is 4.3.
Take `Cc1ccc2c(=O)c(C(=O)NC3CCCCCC3)cn(Cc3ccccc3F)c2n1`: the inhibition constant (Ki) in assay [1] turned out to be 149 nM; in assay [2] it was 13.4 nM. Besides, the Ratio Ki in assay [3] turned out to be 11.
